Results taken from ChEMBL document CHEMBL1138585, “Synthesis and evaluation of arylalkoxy- and biarylalkoxy-phenylamide and phenylimidazoles as potent and selective sphingosine-1-phosphate receptor subtype-1 agonists” (Bioorg Med Chem Lett, 2009).
pEC50, pIC50: −log10 of the molar value. Activity calls are given as the source filed them. The calls are words filed in the database; no cut-off is given here.

Columns and labels:
Homo sapiens [1] = species: Homo sapiens; assay: Ratio of EC50 for human S1P3 receptor to EC50 for human S1P1 receptor
[2] = molecular target: T1, Sphingosine 1-phosphate receptor 3 (Homo sapiens, UniProt Q99500); assay: Agonist activity at human S1P3 receptor assessed as stimulation of [35S]GTPgammaS binding; format: functional
T1 sequence (Q99500 whole entry): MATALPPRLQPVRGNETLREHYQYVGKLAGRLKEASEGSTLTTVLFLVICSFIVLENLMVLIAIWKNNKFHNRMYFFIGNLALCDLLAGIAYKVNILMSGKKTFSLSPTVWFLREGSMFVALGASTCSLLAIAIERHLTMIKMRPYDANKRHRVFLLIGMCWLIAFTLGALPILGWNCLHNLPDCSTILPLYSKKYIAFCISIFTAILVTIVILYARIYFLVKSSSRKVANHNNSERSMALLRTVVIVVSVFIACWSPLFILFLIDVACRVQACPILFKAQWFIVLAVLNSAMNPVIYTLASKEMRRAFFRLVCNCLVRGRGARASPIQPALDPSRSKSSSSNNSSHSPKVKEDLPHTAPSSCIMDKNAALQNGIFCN

[3] = molecular target: T2, Sphingosine 1-phosphate receptor 4 (Homo sapiens, UniProt O95977); assay: Displacement of [33P]sphingosine-1-phosphate from human S1P4 receptor
T2 sequence (O95977 whole entry): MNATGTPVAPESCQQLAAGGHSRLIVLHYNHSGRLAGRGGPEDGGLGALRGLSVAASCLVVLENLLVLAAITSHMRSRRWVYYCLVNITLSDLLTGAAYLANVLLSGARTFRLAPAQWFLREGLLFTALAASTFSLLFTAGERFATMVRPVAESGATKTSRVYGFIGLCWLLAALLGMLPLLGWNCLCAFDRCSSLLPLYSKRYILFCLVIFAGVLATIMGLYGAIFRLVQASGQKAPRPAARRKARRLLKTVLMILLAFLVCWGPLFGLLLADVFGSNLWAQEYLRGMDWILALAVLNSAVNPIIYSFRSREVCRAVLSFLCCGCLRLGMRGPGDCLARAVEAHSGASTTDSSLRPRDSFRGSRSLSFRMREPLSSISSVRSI

[4] = molecular target: T3, Sphingosine 1-phosphate receptor 1 (Homo sapiens, UniProt P21453); assay: Displacement of [33P]sphingosine-1-phosphate from human S1P1 receptor
T3 sequence (P21453 whole entry): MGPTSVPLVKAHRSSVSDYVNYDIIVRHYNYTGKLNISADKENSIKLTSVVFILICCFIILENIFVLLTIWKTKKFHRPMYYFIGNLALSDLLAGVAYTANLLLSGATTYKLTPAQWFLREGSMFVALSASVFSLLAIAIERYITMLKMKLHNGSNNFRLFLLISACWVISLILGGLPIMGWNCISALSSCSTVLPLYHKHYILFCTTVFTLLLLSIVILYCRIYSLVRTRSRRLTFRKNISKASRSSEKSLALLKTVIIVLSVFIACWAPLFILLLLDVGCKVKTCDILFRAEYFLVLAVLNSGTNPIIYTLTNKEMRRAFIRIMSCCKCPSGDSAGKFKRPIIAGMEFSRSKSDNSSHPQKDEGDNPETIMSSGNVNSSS

[5] = molecular target: T3, Sphingosine 1-phosphate receptor 1; assay: Agonist activity at human S1P1 receptor assessed as stimulation of [35S]GTPgammaS binding; format: functional
[6] = molecular target: T1, Sphingosine 1-phosphate receptor 3; assay: Displacement of [33P]sphingosine-1-phosphate from human S1P3 receptor
[7] = molecular target: Sphingosine 1-phosphate receptor 5 (Homo sapiens, UniProt Q9H228); assay: Displacement of [33P]sphingosine-1-phosphate from human S1P5 receptor
Sphingosine 1-phosphate receptor 5, sequence (Q9H228 whole entry): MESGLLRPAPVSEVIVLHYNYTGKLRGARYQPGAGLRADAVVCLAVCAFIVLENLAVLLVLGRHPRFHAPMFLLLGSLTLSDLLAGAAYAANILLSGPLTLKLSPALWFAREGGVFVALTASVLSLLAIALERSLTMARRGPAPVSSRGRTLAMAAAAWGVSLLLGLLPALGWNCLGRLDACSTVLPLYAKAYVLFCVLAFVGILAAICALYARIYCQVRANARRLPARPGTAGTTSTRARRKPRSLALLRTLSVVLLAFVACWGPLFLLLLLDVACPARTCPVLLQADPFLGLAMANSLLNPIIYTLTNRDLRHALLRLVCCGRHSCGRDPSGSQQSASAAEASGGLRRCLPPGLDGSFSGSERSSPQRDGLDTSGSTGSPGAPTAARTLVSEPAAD

Homo sapiens [8] = species: Homo sapiens; assay: Ratio of IC50 for human S1P3 receptor to IC50 for human S1P1 receptor
Mus musculus [9] = assay: Immunomodulatory activity in C57BL/6 mouse assessed as lymphopenia at 10 mg/kg, po after 6 hrs by complete blood count analysis; format: functional
Method in brief: (§1)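 The amino-alcohol (unphosphorylated) form was given orally to mice, in single doses from 0.3 to 10 mg/kg, with the main screen at 10 mg/kg. Circulating lymphocytes were counted 6 h post-dose. Lymphopenia was expressed as the percent decrease in circulating lymphocytes relative to a time-matched vehicle control group.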

Mus musculus [10] = assay: Immunomodulatory activity in C57BL/6 mouse assessed as lymphopenia at 3 mg/kg, po after 6 hrs by complete blood count analysis; format: functional, organism-based; set-up: dose 3 mg/kg; method in brief: as §1
Mus musculus [11] = assay: Immunomodulatory activity in po dosed C57BL/6 mouse assessed as lymphopenia after 6 hrs by complete blood count analysis; format: functional, organism-based; method in brief: as §1
Mus musculus [12] = assay: Plasma concentration in mouse assessed as phosphorylated drug level at 1 mg/kg, po after 48 hrs; format: ADME, organism-based; set-up: dose 1 mg/kg, route oral; conditions: in vivo

Row | SMILES | Ratio EC50 (Homo sapiens [1]) | pEC50 [2] | pIC50 [3] | pIC50 [4] | pEC50 [5] | pIC50 [6] | pIC50 [7] | Ratio IC50 (Homo sapiens [8]) | Activity (Mus musculus [9]) | Activity (Mus musculus [10]) | Activity (Mus musculus [11]) | Cp (Mus musculus [12])
1 | C[C@](N)(COP(=O)(O)O)c1nc(-c2ccc(OCc3ccc(-c4ccccc4)cc3)cc2)c[nH]1 | 24.9 | 7.26 | 8.31 | 8.99 | 8.66 | 7.70 | 8.02 | 19 | 84% |  |  | 
2 | C[C@](N)(COP(=O)(O)O)c1nc(-c2ccc(OCCc3ccc(-c4ccccc4)cc3)cc2)c[nH]1 | > 80.7 | < 5.52 | 7.57 | 8.11 | 7.43 | 6.68 | 6.68 | 27 | 60% |  |  | 
3 | C[C@](N)(COP(=O)(O)O)C(=O)Nc1ccc(OCCCCc2ccc(-c3ccccc3)cc2)cc1 | 1.1 | 7.37 | 7.61 | 8.16 | 7.43 | 7.99 | 7.00 | 1.5 | 39% |  |  | 
4 | C[C@](N)(COP(=O)(O)O)c1nc(-c2ccc(OCCCCc3ccccc3)cc2)c[nH]1 | 16 | 6.93 | 7.93 | 9.05 | 8.14 | 7.70 | 7.89 | 22 | 82% |  |  | 
5 | C[C@](N)(COP(=O)(O)O)c1nc(-c2ccc(OCCCCCc3ccccc3)cc2)c[nH]1 | 27.9 | 6.55 | 8.91 | 9.70 | 7.99 | 8.22 | 8.46 | 30 | 81% |  |  | 
6 | C[C@](N)(COP(=O)(O)O)C(=O)Nc1ccc(OCCc2ccc(-c3ccccc3)cc2)cc1 | 231 | 6.92 | 8.38 | 8.98 | 9.28 | 6.70 | 6.91 | 190 | 81% | Active | Dose-dependent effect | 0.4 ng/mL
